Results gathered from unrelated publications.
Protocols differ between the studies behind these lines.
Target: Calcium/calmodulin-dependent protein kinase type 1D (CAMK1D, Homo sapiens, UniProt Q8IU85)

SMILES	read-out	mode	technique	tested at	measurement	result
CN1CCC2(CC1)NC(=O)c1c(c3ccc(Cl)c(Cl)c3n1C)C2C#N (racemic)	thermal stability	–	DSF	10 µM	ΔTm	-0.4 °C
COc1cc2ncnc(Nc3ccc(F)c(Cl)c3)c2cc1OCCCN1CCOCC1	cell-free assay	–	–	0.5 µM	remaining signal	88.6%
Cc1ccc(Nc2nccc(N(C)c3ccc4c(C)n(C)nc4c3)n2)cc1S(N)(=O)=O	enzyme activity	inhibitor	–	10 µM	inhibition	32%
N#CCCc1ccc2c(c1)-c1[nH]c3ccc([N+](=O)[O-])cc3c1CC(=O)N2	cell-free assay	–	–	0.5 µM	remaining signal	91.8%
COc1cc(Cl)c(C(=O)N[C@@H](CN[C@H]2CC[C@@H](N)CC2)Cc2ccc(C#N)cc2)cc1-c1ccc(CN[C@H](C)c2ccc(C)cc2)o1	enzyme activity	inhibitor	–	1 µM	remaining activity	88%
CNCc1ccccc1-c1csc([C@H](C)Nc2nc(C)nc3cc(OC)c(OC)cc23)c1	cell-free assay	–	competition with immobilised ligand	1 µM	remaining binding	100%
N#CC1c2c([nH]c3c(Cl)c(Cl)ccc23)C(=O)NC12CCCCC2 (racemic)	thermal stability	–	DSF	10 µM	ΔTm	0.7 °C
O=C1NC(=O)c2cc(Nc3ccc(F)cc3)c(Nc3ccc(F)cc3)cc21	cell-free assay	–	–	0.5 µM	remaining signal	78.1%
CNC(=O)c1cc(Oc2ccc(NC(=O)Nc3ccc(Cl)c(C(F)(F)F)c3)cc2)ccn1	enzyme activity	inhibitor	–	0.3 µM	inhibition	11%
C[C@H](c1ccnc(Nc2nc3ccc(-c4cc(N(C)C)ncn4)cc3[nH]2)c1)N1CCN(C(=O)CC(F)(F)F)CC1	cell-free assay	–	competition with immobilised ligand	0.1 µM	remaining binding	95%
Cc1ccc(C(=O)Nc2ccc(CN3CCN(C)CC3)c(C(F)(F)F)c2)cc1C#Cc1cnc2cccnn12	enzyme activity	inhibitor	–	23.5 nM	remaining activity	86%
Cc1c(NC(=O)c2cc(C(N)=O)nc3cc(F)ccc23)c(C(F)(F)F)nn1Cc1ccc(C(C)(C)C)cc1	cell-free assay	–	competition with immobilised ligand	1 µM	remaining binding	84%
c1ccc(CNc2nc(N3CCOc4ccccc43)nc3c2CCCC3)cc1	target engagement in cells	inhibitor	chemoproteomics	20 mM	inhibition	-2.2%
O=c1cc(-c2cccc3c2Sc2ccccc2S3)oc(N2CCOCC2)c1	enzyme activity	inhibitor	–	0.5 µM	remaining activity	106%
O=C1CCc2cc(Nc3cc(OC4CCOCC4)c([N+](=O)[O-])cc3Cl)ccc2N1	cell-free assay	–	competition with immobilised ligand	1 µM	remaining binding	100%
CCCS(=O)(=O)Nc1ccc(F)c(C(=O)c2c[nH]c3ncc(-c4ccc(Cl)cc4)cc23)c1F	enzyme activity	inhibitor	–	1 µM	inhibition	< 10%
CC1(C)NC(=O)c2[nH]c3c(Cl)c(Cl)ccc3c2C1C#N (stereo not drawn)	thermal stability	–	DSF	10 µM	ΔTm	-0.6 °C
CC1=C(C#N)C(c2ccc3c(c2)c(NC(=O)c2ccccc2C)nn3C)C(C#N)=C(C)N1	cell-free assay	–	competition with immobilised ligand	1 µM	remaining binding	93%
CCN(CC)c1ccc(C2=NNC(=O)CC2C)cc1[N+](=O)[O-] (stereo not drawn)	enzyme activity	inhibitor	–	10 µM	remaining activity	105%
O=C(NC[C@@H]1[C@H]2CN(C(=O)OCc3cc(C(F)(F)F)cc(C(F)(F)F)c3)C[C@@H]12)c1ccc2[nH]nnc2c1	cell-free assay	–	competition with immobilised ligand	1 µM	remaining binding	100%
CC(C)(O)[C@H]1CC[C@H](Nc2ccc3ncc(-c4cccc(C(F)(F)F)c4)n3n2)CC1	enzyme activity	inhibitor	–	1 µM	remaining activity	83.7%
O=C(NCc1ncc(C(F)(F)F)cc1Cl)c1ccc2c(c1)C1(CCS(=O)(=O)CC1)[C@@H](C1CC1)N2S(=O)(=O)c1ccc(F)cc1	cell-free assay	–	competition with immobilised ligand	1 µM	remaining binding	99%
Cn1c2c(c3ccc(Cl)c(Cl)c31)C(C#N)C1(CCCC1)NC2=O (stereo not drawn)	thermal stability	–	DSF	10 µM	ΔTm	0 °C
Cc1cc(-n2nc(Cc3cc(F)cc(C(F)(F)F)c3)nc2C)ccc1C(N)=O	cell-free assay	–	competition with immobilised ligand	1 µM	remaining binding	96%
COc1cc2ncnc(Nc3ccc(Oc4ccccc4)c(C)c3C)c2cc1OC	enzyme activity	inhibitor	–	1 µM	inhibition	1%
CC(C)(C)c1nc2c(s1)c1nc(N)ncc1c1ccc(NS(=O)(=O)c3c(F)cccc3F)c(F)c12	enzyme activity	inhibitor	radiometric	1 µM	remaining activity	97%
CCC1(CC)NC(=O)c2c(c3ccc(Cl)c(Cl)c3n2C)C1C#N (stereo not drawn)	thermal stability	–	DSF	10 µM	ΔTm	-0.2 °C
COc1cccc2c(NCc3ccccc3)nc(-n3c(N)nc4ccccc43)nc12	target engagement in cells	inhibitor	chemoproteomics	20 mM	inhibition	0%
Cn1c2c(c3ccc(Cl)c(Cl)c31)C(C#N)C(C)(C)NC2=O (stereo not drawn)	thermal stability	–	DSF	10 µM	ΔTm	-0.6 °C
O=C(Nc1cnn(-c2csc(C(=O)NC3COC3)c2)c1)Nc1c(F)cccc1Cl	enzyme activity	inhibitor	–	5 µM	remaining activity	99.6%
